# Shn3 inh set2 – reduction of Shn3 3'UTR firefly luciferase signal, primary screen, Schnurri-3 inhibitor project, cell-based, Clone20 osteoblasts, set 2; Clone20 osteoblast Shn3 3'UTR firefly luciferase, 24 h; inhibition, % at 12.5 µM; 360,000 compounds, 0.52% hits; AID 588674, 2011;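 active means mean inhibition of at least 75% with every replicate also reaching 75%; inconclusive means mean inhibition at least 75% but some replicate below; inactive means mean inhibition below 75%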;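 further: 0% = median of neutral control wells and 100% = pilot-screen positive control compound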
# EWS-Fli inh – EWS/Fli-driven NR0B1 reporter inhibitors, primary screen, A673 cells, NR0B1 luciferase, luminescence, MLPCN library | viability-normalised | inhibition, % at 12.6 µM | 350,000 compounds, 0.67% hits;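 active means mean inhibition of at least 50% after viability correction, with every replicate also passing that limit; inconclusive means mean reaches 50% but only one of two replicates passes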;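 further: firefly luciferase signal divided by Alamar Blue viability fluorescence both relative to DMSO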
# FN deposition inh – inhibitors of fibronectin matrix deposition, primary screen, AH1F cells, Alexa488-fibronectin fluorescence, plate reader. AH1F fibroblasts, overnight. inhibition, % at 12.6 µM. 350,000 compounds, 0.086% hits;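 active means mean inhibition across replicates of 30% or more, regardless of how many single replicates reach that level; inconclusive means mean under 30% yet at least half of replicates reach 30%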;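 further: positive control wells lacked labelled fibronectin entirely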
#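 Material: AH1F fibroblast monolayer depositing Alexa488-labelled fibronectin into matrix | Input: 10000 AH1F cells/well | Medium: DMEM plus 2% serum, read in PBS | Reagent: Alexa488-fibronectin, 24 nM final in well | Compound dosing: One dose per compound, pinned | Schedule: 1 h adhesion, overnight exposure | Measured by: Fluorescence at 485 nm excitation, 525 nm emission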
# PAX8 reporter – inhibitors of PAX8-driven TPO luciferase reporter, primary screen, RMG-I cells, single concentration. SteadyGlo, 24 h. AID 652154, 2013. 360,000 compounds, 1.2% hits. inhibition, % at 12.6 µM;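 active means mean replicate inhibition at least 60% with every replicate also reaching 60%; inconclusive means only one of the two criteria is met; inactive means mean below 60% and not all replicates reaching 60%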;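 further: luciferase light reporting Pax8 driven TPO promoter activity; plate controls were median of neutral control wells for no effect and mitoxantrone controls for full effect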
# EBV LMP1 NFkB – EBV LMP1-driven NF-kappaB luciferase reporter inhibitors, primary screen, cell-based, luminescence, single point. LMP1-induced NF-kappaB luciferase reporter cells. inhibition, % at 12.5 µM. 350,000 compounds, 0.69% hits; in the data active means inhibition above about 41%; inconclusive means no clear call, values can overlap the other calls;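 further: 0% = neutral control wells and 100% = reference inhibitor control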
# aSyn 5UTR inh – MLPCN primary screen, SNCA 5' untranslated region | inhibition, % (tested at 7.5 µM) | alpha-synuclein 5'UTR reporter, inhibitor activity | 300,000 compounds, 0.82% hits | AID 1813, 2009; in the data active means inhibition above about 60%; inconclusive means no clear call, values can overlap the other calls;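 further: H4 neuroglioblastoma cells stably carrying SNCA 5'UTR luciferase fusion; 0% = DMSO wells and 100% = positive control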
# DNA binding – DNA binders by acridine orange displacement, dose response, counter-screen for EWS/Fli inhibitor project, biochemical, fluorescence polarization, cherry-pick | AC35, µM (titrated, usually from 68 µM), inactives show top-dose activity change, negative = DNA binding | salmon sperm DNA acridine orange fluorescence polarization | shares compounds with EWS-Fli inh | AID 720586, 2013 | 640 compounds, 2% hits;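 active means fitted curve reaches a 35% signal fall AC35 below twice the sample's top valid tested dose, actives reach about 48 µM in these data; inactive means the rest, including activity in the rising direction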;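 further: lower polarization ratio signals compound binding to DNA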
# * = called active by the depositor; i = inactive; ? = inconclusive; . = no result given; ! = a repeat was not active. Most compounds without a hit are left out; they make up all but 2.1% or so of the library.
SMILES,Shn3 inh set2,EWS-Fli inh,FN deposition inh,PAX8 reporter,EBV LMP1 NFkB,aSyn 5UTR inh,DNA binding
Cc1ccc(OCCNC(=O)c2cccc(S(=O)(=O)NCc3ccccc3)c2)cc1,31.4,56.0*,11.9,24.4,-13.5,.,-10.8%
CN(Cc1cnc2nc(N)nc(N)c2n1)c1ccc(C(=O)N[C@@H](CCC(=O)O)C(=O)O)cc1,63.2,64.0*,-4.6,48.0,?,77.5*,-2.6%
COc1ccc(/C=C2/SC(=S)N(CCCC(=O)Nc3ccccc3C(=O)O)C2=O)cc1,47.2,63.9*,9.0,37.6,16.6,53.2,-0.3%
C[C@H](CO)N1C[C@H](C)[C@H](CN(C)Cc2ccc(C(F)(F)F)cc2)Oc2c(NS(=O)(=O)c3ccc(Cl)cc3)cccc2C1=O,.,59.7*,5.7,.,.,.,10.1%
Cc1nc(N)nc(N)c1/C=C/C(C)(C)c1ccc(Cl)cc1,70.1,58.9*,19.5,67.6*,45.7*,124.8*,-6.4%
CC(=NNc1ccc2ccccc2n1)c1ccccc1O,17.9,74.0*,-10.3,31.5,-1.6,.,-15.1%
O=C(N[C@@H]1CC[C@H](CCNC(=O)C2CCOCC2)O[C@H]1CO)c1ccccn1,.,-0.7,-1.9,-9.8,.,.,.
CC(C)Oc1ccc(Br)cc1C(=O)N/N=C/c1c[nH]c2ccccc12,19.8,53.3*,0.2,-13.7,-4.7,6.6,-1.3%
COc1ccc(S(=O)(=O)N=Nc2c(O)[nH]c3ccccc23)cc1,-1.5,53.3*,6.2,13.6,2.2,5.9,-7.0%
O=C(O)c1ccc(N/N=C/c2ccc(OC(=O)c3cccc(Cl)c3)cc2)cc1,19.0,64.1*,8.1,86.1*,60.6*,76.0*,4.5%
CC(=O)N(C)C[C@H]1Oc2ncc(/C=C/c3ccccc3)cc2C(=O)N([C@@H](C)CO)C[C@H]1C,.,-8.3,0.8,.,.,.,.
C=C1C(=O)C=C[C@]2(C)C[C@@H]3OC(=O)[C@](C)(O)[C@H]3C[C@@H]12,44.9,65.3*,6.0,67.2*,-105.0,i,14.9%
Cc1c(CCOC(=O)CC23CC4CC(CC(C)(C4)C2)C3)sc[n+]1CC(=O)c1ccccc1,57.7,76.2*,-13.0,-6.7,5.6,-65.4,-3.7%
c1ccc(-c2nc3ccccc3nc2-c2ccc(CN3CCC(c4nc5ccccc5[nH]4)CC3)cc2)cc1,.,12.9,-7.7,10.8,.,.,.
COc1ccccc1-c1ccc([C@H]2[C@@H](C#N)N(C(=O)C3CC3)[C@H]2CO)cc1,.,-21.0,3.3,-18.3,.,.,.
CCCc1cc(=O)oc2c3c(c4c(c12)OC(C)(C)C=C4)OC(C)C(C)C3O (stereo unspecified),73.7,72.9*,.,.,6.4,7.2,1.9%
C[C@@H]1CN([C@H](C)CO)S(=O)(=O)c2ccc(C#CCN(C)C)cc2O[C@H]1CN(C)Cc1cccnc1,.,0.7,2.6,.,.,.,.
COc1ccccc1-c1ccc(OCCCN2CCC(C(O)(c3ccccc3)c3ccccc3)CC2)cc1,.,70.6*,5.1,96.4*,.,.,-15.4%
O=C(CN1C(=O)c2ccccc2S1(=O)=O)c1ccc(F)cc1,79.5,65.7*,-4.0,55.3,69.4*,91.6*,-5.6%
COc1ccc(C/C(N)=N/OC(C)=O)cc1OC,5.3,82.9*,.,10.0,-10.8,-32.6,-5.1%
CC(=O)c1ccc(N=C2C(=O)Nc3ccccc32)cc1,2.3,54.3*,-0.7,6.3,16.8,-2.9,-8.9%
CC=Cc1ccc2n(c1=O)C[C@@H]1[C@@H](CO)[C@H](C(=O)NCCC)N(CC3CCOCC3)[C@H]21 (mixture of isomers),.,-1.5,.,.,.,.,.
C[C@@H]1CCCCO[C@H](CN(C)C(=O)C2CCCCC2)[C@H](C)CN([C@H](C)CO)C(=O)c2cc(NC(=O)CCC(F)(F)F)ccc2O1,.,4.6,.,.,.,.,.
C[C@@H]1CN([C@H](C)CO)C(=O)Cc2cc(NC(=O)Cc3cn(C)c4ccccc34)ccc2O[C@H]1CN(C)S(=O)(=O)c1cccs1,.,-2.6,-6.6,12.1,.,.,.
C[C@H]1CC=CC[C@@H](c2ccccc2)NC(=O)[C@H](Cc2ccccc2)N(C)C(=O)c2ccccc2O1 (mixture of isomers),.,.,-1.9,.,.,.,.
SMILES,Shn3 inh set2,EWS-Fli inh,FN deposition inh,PAX8 reporter,EBV LMP1 NFkB,aSyn 5UTR inh,DNA binding
COc1ccc2c3c([nH]c2c1)[C@@H](CO)N(CC1CC1)CC31CN(C(=O)NC2CCCC2)C1,.,-7.4,-1.1,.,.,.,.
C[C@H]1CCCCO[C@H](CN(C)C(=O)CCCN(C)C)[C@@H](C)CN([C@@H](C)CO)C(=O)c2cc(NC(=O)c3ccncc3)ccc2O1,.,-0.8,-6.4,11.1,.,.,.
Cc1ccc(S(=O)(=O)Nc2ccc3c(c2)C(=O)N([C@@H](C)CO)C[C@@H](C)[C@H](CN(C)Cc2ccc(C(F)(F)F)cc2)OCCCC[C@H](C)O3)cc1,.,68.6*,6.8,106.2*,.,.,-21.3%
COc1ccccc1NC(=O)N1[C@@H]2CNC[C@H]1[C@@H]2c1ccc(-c2ccc(C#N)cc2)cc1,.,54.0*,-10.6,-4.9,.,.,-15.9%
C[C@H]1CCCCO[C@@H](CN(C)Cc2ccncc2)[C@@H](C)CN([C@@H](C)CO)C(=O)c2cc(NC(=O)c3ccccc3)ccc2O1,.,0.6,.,-1.6,.,.,.
COc1cc(/C=C/C(=O)CC(=O)/C=C/c2ccc(O)c(OC)c2)ccc1O,-20.7,72.8*,3.0,26.2,-23.8,-84.7,40.2µM*
CCCNC(=O)N(C)C[C@@H]1Oc2cc(-c3ccc(C)cc3)ccc2S(=O)(=O)N([C@H](C)CO)C[C@@H]1C,.,-9.2,7.6,.,.,.,.
N#Cc1cccc(-c2ccc(C3[C@@H]4CN(C(=O)Cc5ccncc5)C[C@H]3N4)cc2)c1 (stereo partly specified),.,78.0*!,-7.2,-3.6,.,.,-3.9%
COC(=O)C[C@@H]1CC[C@@H]2[C@@H](COc3ccc(NC(=O)Nc4ccccc4C)cc3C(=O)N2C)O1,.,65.5*,-6.6,13.0,.,.,-12.9%
Cc1ccc(/C=N/Nc2ccc3ccccc3n2)o1,30.0,52.8*,-5.5,-4.4,10.4,.,-1.9%
Cc1cc2sc3ccc(C#CC4(O)CCCCC4)cc3c(=O)c2cc1C,94.3*,90.8*,0.2,31.5,77.6*,102.2*,5.2%
Cc1noc(C)c1NC(=O)N(C)C[C@H]1Oc2ccc(NC(=O)Cc3cn(C)c4ccccc34)cc2C(=O)N([C@H](C)CO)C[C@H]1C,.,0.0,.,.,.,.,.
CCCN(C[C@@H]1N[C@@H](CO)[C@H]1c1ccc(-c2cccnc2)cc1)C(C)=O,.,0.1,-16.2,5.8,.,.,.
C[C@H](CO)N1C[C@H](C)[C@H](CN(C)S(=O)(=O)c2ccc(Cl)cc2)Oc2c(NS(=O)(=O)c3cn(C)cn3)cccc2C1=O,.,-2.4,.,-3.6,.,.,.
CCNC(=S)N1CCN(CCNC2=CC(=O)CC(C)(C)C2)CC1,-8.9,2.7,-3.3,-10.5,-25.4,-3.8,.
C#CC[N+]1(CC#Cc2ccccc2)CCCCC1,10.5,9.2,1.8,0.1,0.2,7.8,.
COc1ccc(C2=Nn3c([n+](C)c4ccccc43)SC2)cc1,82.2,52.7*,0.0,83.8*,18.4,1.8,-2.8%
CCCCc1nnc(NC(=O)CN(C)S(=O)(=O)c2ccc(C)cc2)s1,4.1,.,.,7.9,-7.3,10.6,.
